Source: ChEMBL document CHEMBL1148712, “Design, synthesis, and SAR study of a series of N-alkyl-N'-[2-(aryloxy)-5-nitrobenzenesulfonyl]ureas and -cyanoguanidine as selective antagonists of the TPalpha and TPbeta isoforms of the human thromboxane A2 receptor” (J Med Chem, 2007)
The source made the active and inactive calls. No cut-off for these calls is given here.

How the values were obtained:
Thromboxane A2 receptor [1] = target: T1, Thromboxane A2 receptor (Homo sapiens, UniProt P21731); assay: Antagonist activity at human thromboxane A2 receptor isoform alpha expressed in HEK293 cells assessed as inhibition of U46619-induced calcium mobilization; assay type: functional, cell-based
T1 sequence (P21731 whole entry): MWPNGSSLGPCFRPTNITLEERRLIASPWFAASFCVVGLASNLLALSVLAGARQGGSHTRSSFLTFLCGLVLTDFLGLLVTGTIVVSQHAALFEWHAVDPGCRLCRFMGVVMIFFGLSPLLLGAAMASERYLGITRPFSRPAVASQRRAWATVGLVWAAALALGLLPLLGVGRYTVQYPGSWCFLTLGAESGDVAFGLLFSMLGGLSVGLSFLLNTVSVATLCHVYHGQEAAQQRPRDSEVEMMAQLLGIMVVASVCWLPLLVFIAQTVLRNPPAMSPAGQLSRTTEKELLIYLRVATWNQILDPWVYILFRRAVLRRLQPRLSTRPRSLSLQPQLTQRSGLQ
In short: (§1)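 HA-tagged receptor stably overexpressed in HEK293 cells grown in DMEM with 10% FBS. Trypsinized cells washed in Krebs-HEPES pH 7.4, loaded 1 h with Fluo-4/AM (5 µg/mL), rinsed, 150 000 cells/well. Compound (10^-8 to 10^-5 M final) for 10 min before U46619 (1 µM final). Emission at 538; Triton/EGTA calibration, Kd 385 nM. IC50 by nonlinear regression, ≥3 curves.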

Thromboxane A2 receptor [2] = target: T1, Thromboxane A2 receptor; assay: Antagonist activity at human thromboxane A2 receptor isoform beta expressed in HEK293 cells assessed as inhibition of U46619-induced calcium mobilization; assay type: functional, cell-based; in short: as §1
[3] = target: T2, Thromboxane A2 receptor (Homo sapiens) (UniProt P21731); assay: Ratio of IC50 for thromboxane A2 receptor isoform alpha to IC50 for thromboxane A2 receptor isoform beta; assay type: functional
T2 sequence (whole entry): T1 sequence (P21731 whole entry)
In short: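 Selectivity index calculated as IC50 for TPα divided by IC50 for TPβ. Both IC50s come from U46619 (1 µM)-induced Fluo-4 [Ca2+]i assays in HEK293 cells stably overexpressing the respective isoform.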

Platelet = assay: Inhibition of U46619-induced human platelet aggregation; assay type: functional, cell-based
In short: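 Turbidimetric Born method on PRP from 10 healthy donors aged 20-30, medication-free for 14 days. Platelets adjusted to 3 × 10⁸ cells/mL with PPP, stirred at 1000 rpm. Compound (10^-9 to 10^-5 M) preincubated 3 min at 37 °C, then U46619 (1 µM final). Maximum light transmission read 6 min after inducer; IC50 by nonlinear regression from ≥3 curves.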

[4] = target: T2, Thromboxane A2 receptor (Homo sapiens); assay: Antagonist activity at human thromboxane A2 receptor isoform beta expressed in HEK293 cells assessed as inhibition of U46619-induced calcium mobilization at 0.1 uM; assay type: functional, cell-based
In short: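 HEK293 cells stably overexpressing HA-tagged TPβ, loaded 1 h with Fluo-4/AM (5 µg/mL) in Krebs-HEPES pH 7.4. Compound at 0.1 µM for 10 min, then U46619 (1 µM final). Fluorescence calibrated to [Ca2+]i with Triton X-100 and EGTA; response taken against the rise with U46619 alone.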

Structure (SMILES) | IC50 (Thromboxane A2 receptor [1]) | IC50 (Thromboxane A2 receptor [2]) | Ratio IC50 [3] | IC50 (Platelet) | Activity [4]
CC(C)(C)NC(=O)NS(=O)(=O)c1cc([N+](=O)[O-])ccc1Oc1cccc(Cl)c1 | 698 nM | 73 nM | 9.6 |  | 
CCCCCNC(=O)NS(=O)(=O)c1cc([N+](=O)[O-])ccc1Oc1ccccc1Br | 3130 nM | 423 nM | 7.4 |  | 
CCCCCNC(=O)NS(=O)(=O)c1cc([N+](=O)[O-])ccc1Oc1cccc(C)c1 | 2530 nM | 223 nM | 11.3 |  | 
CCCCCNC(=O)NS(=O)(=O)c1cc([N+](=O)[O-])ccc1Oc1cccc(Cl)c1 | 2390 nM | 201 nM | 11.9 |  | 
CCCCCNC(=O)NS(=O)(=O)c1cc([N+](=O)[O-])ccc1Oc1ccc(OC)cc1 | 2670 nM | 446 nM | 6 |  | 
CC(C)(C)NC(=O)NS(=O)(=O)c1cc([N+](=O)[O-])ccc1Oc1ccccc1Br | 2580 nM | 151 nM | 17 |  | 
CCOc1ccc(Oc2ccc([N+](=O)[O-])cc2S(=O)(=O)NC(=O)NC(C)(C)C)cc1 | 19200 nM | 1100 nM | 17.5 |  | 
CCCCCNC(=O)NS(=O)(=O)c1cc([N+](=O)[O-])ccc1Oc1ccccc1Cl | 3060 nM | 387 nM | 7.9 |  | 
CCCNC(=O)NS(=O)(=O)c1cc([N+](=O)[O-])ccc1Oc1ccc(C)cc1 | 4220 nM | 448 nM | 9.4 |  | 
Cc1ccc(Nc2ccc([N+](=O)[O-])cc2S(=O)(=O)NC(=O)NC(C)(C)C)cc1 |  |  | 6.01 |  | 
CCCCCNC(=O)NS(=O)(=O)c1cc([N+](=O)[O-])ccc1Oc1ccc(Cl)cc1 | 871 nM | 98 nM | 8.9 |  | 
CCCCCNC(=O)NS(=O)(=O)c1cc([N+](=O)[O-])ccc1Oc1cccc(I)c1 | 4520 nM | 885 nM | 5.1 |  | 
Cc1ccccc1Oc1ccc([N+](=O)[O-])cc1S(=O)(=O)NC(=O)NC(C)C | 8750 nM | 501 nM | 17.5 |  | 
CC(C)(C)NC(=O)NS(=O)(=O)c1cc([N+](=O)[O-])ccc1Oc1ccc(Cl)cc1 | 3050 nM | 400 nM | 7.6 |  | 
CCCCCNC(=O)NS(=O)(=O)c1cc([N+](=O)[O-])ccc1Oc1ccccc1C | 1630 nM | 181 nM | 9 |  | 
Cc1ccc(Oc2ccc([N+](=O)[O-])cc2S(=O)(=O)NC(=NC(C)(C)C)NC#N)cc1 | 2080 nM | 579 nM |  |  | 
CC(C)(C)NC(=O)NS(=O)(=O)c1cc([N+](=O)[O-])ccc1Oc1ccccc1Cl | 2420 nM | 205 nM | 11.8 |  | 
Cc1ccccc1Oc1ccc([N+](=O)[O-])cc1S(=O)(=O)NC(=O)NC(C)(C)C | 3760 nM | 233 nM | 16.1 |  | 
Cc1cc(Oc2ccc([N+](=O)[O-])cc2S(=O)(=O)NC(=O)NC(C)(C)C)ccc1Cl | 1060 nM | 111 nM | 9.6 |  | 
CCCCCNC(=O)NS(=O)(=O)c1cc([N+](=O)[O-])ccc1Oc1ccc(Cl)c(C)c1 | 3720 nM | 565 nM | 6.6 |  | 
COc1cc(C)ccc1Oc1ccc([N+](=O)[O-])cc1S(=O)(=O)NC(=O)NC(C)(C)C | 528 nM | 52 nM | 10.2 |  | 
CC(C)(C)NC(=O)NS(=O)(=O)c1cc([N+](=O)[O-])ccc1Oc1cccc(I)c1 | 470 nM | 95 nM | 4.9 |  | 
CCCCCNC(=O)NS(=O)(=O)c1cc([N+](=O)[O-])ccc1Oc1cccc(Br)c1 | 5860 nM | 413 nM | 14.2 |  | 
CCCCNC(=O)NS(=O)(=O)c1cc([N+](=O)[O-])ccc1Oc1ccccc1C | 673 nM | 42 nM | 16.1 |  | 
CCCCCNC(=O)NS(=O)(=O)c1cc([N+](=O)[O-])ccc1Oc1ccc(OCCC)cc1 | 27200 nM | 4840 nM | 5.6 |  | 
Cc1cccc(Oc2ccc([N+](=O)[O-])cc2S(=O)(=O)NC(=O)NC(C)(C)C)c1 | 398 nM | 17 nM |  | 513 nM | Active
CCCCCNC(=O)NS(=O)(=O)c1cc([N+](=O)[O-])ccc1Oc1ccc(OCC)cc1 | 13600 nM | 749 nM | 18.1 |  | 

Further lines, results first:

IC50 (Thromboxane A2 receptor [1]) | IC50 (Thromboxane A2 receptor [2]) | Ratio IC50 [3] | IC50 (Platelet) | Activity [4] | Structure (SMILES)
10800 nM | 875 nM | 12.3 |  |  | CCCOc1ccc(Oc2ccc([N+](=O)[O-])cc2S(=O)(=O)NC(=O)NC(C)(C)C)cc1
 |  | 3.6 |  |  | Cc1ccc(Oc2ccc([N+](=O)[O-])cc2S(=O)(=O)N/C(=N\C#N)NC(C)(C)C)cc1
683 nM | 59 nM | 11.6 |  |  | CC(C)(C)NC(=O)NS(=O)(=O)c1cc([N+](=O)[O-])ccc1Oc1cccc(Br)c1
1940 nM | 152 nM | 12.7 |  |  | COc1ccc(Oc2ccc([N+](=O)[O-])cc2S(=O)(=O)NC(=O)NC(C)(C)C)cc1
8760 nM | 843 nM | 10.4 |  |  | Cc1ccc(Oc2ccc([N+](=O)[O-])cc2S(=O)(=O)NC(=O)NC(C)C)cc1
2640 nM | 205 nM | 12.9 |  |  | Cc1cccc(Oc2ccc([N+](=O)[O-])cc2S(=O)(=O)NC(=O)NC(C)C)c1
1660 nM | 523 nM | 3.2 |  |  | CC(C)(C)NC(=O)NS(=O)(=O)c1cc([N+](=O)[O-])ccc1Oc1ccc(Br)cc1
2190 nM | 302 nM | 7.2 |  |  | CCCCCNC(=O)NS(=O)(=O)c1cc([N+](=O)[O-])ccc1Oc1ccc(I)cc1
1970 nM | 99 nM | 19.9 |  |  | COc1cccc(Oc2ccc([N+](=O)[O-])cc2S(=O)(=O)NC(=O)NC(C)(C)C)c1
1010 nM | 120 nM | 8.4 |  |  | CCCCCNC(=O)NS(=O)(=O)c1cc([N+](=O)[O-])ccc1Oc1ccc(Br)cc1
2150 nM | 401 nM | 5.4 |  |  | CC(C)(C)NC(=O)NS(=O)(=O)c1cc([N+](=O)[O-])ccc1Oc1ccc(I)cc1
1910 nM | 155 nM | 12.3 |  |  | CCCCNC(=O)NS(=O)(=O)c1cc([N+](=O)[O-])ccc1Oc1cccc(C)c1
